Data published in ChEMBL document CHEMBL3272058, “Synthesis, structure, and reactivity of adenosine cyclic 3',5'-phosphate benzyl triesters” (J Med Chem, 1977).

How the values were obtained:
C6 [1] = experiment: Morphological alteration in rat C6 cells at 10^-3 M after 90 mins by microscopy; format: ADME, cell-based; conditions: c6, 1.5 h, 1000 µM
Procedure, shortened: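 Near-confluent C6 rat glioma cultures (about 5-9 x 10^5 cells per plate), grown in DME with 10% newborn calf serum, were given 10^-3 M of each triester with theophylline. After 90 min on a shaking table, morphological change was scored microscopically as the percentage of altered cells. + means 90-95% and - means 0% differentiation.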

Bos taurus [2] = organism: Bos taurus; experiment: Activation of bovine brain cAMP-dependent protein kinase assessed as transfer of p32 to histone using [gamma-32P]ATP at 10^-7 M relative to cAMP triester
Procedure, shortened: (§1)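 Bovine brain cAMP-dependent protein kinase was purified by DEAE-cellulose chromatography (about 1000 units/mg). The 0.2 mL mix held 50 mM Mops pH 6.5, 5 mM MgCl2, 7 mM mercaptoethanol, [γ-32P]ATP (1.3 Ci/mmol), 60 µg calf thymus histones, 15-25 µg kinase and triester or cAMP. It ran 5 min at 30 °C, reading 32P in acid-precipitable histones. Value is test-compound activity divided by cAMP activity.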

Bos taurus [3] = organism: Bos taurus; experiment: Activation of bovine brain cAMP-dependent protein kinase assessed as transfer of p32 to histone using [gamma-32P]ATP at 10^-6 M relative to cAMP triester; procedure, shortened: as §1
Bos taurus [4] = organism: Bos taurus; experiment: Activation of bovine brain cAMP-dependent protein kinase assessed as transfer of p32 to histone using [gamma-32P]ATP at 10^-5 M relative to cAMP triester; procedure, shortened: as §1
Bos taurus [5] = organism: Bos taurus; experiment: Activation of bovine brain cAMP-dependent protein kinase assessed as transfer of p32 to histone using [gamma-32P]ATP at 10^-4 M relative to cAMP triester; procedure, shortened: as §1
[6] = Retardation factor, Rf of the compound in […] solvent; format: physicochemical
[7] = Retardation factor, Rf of the compound in ClCH2CH2Cl-EtOH solvent
[8] = Half life in Mops buffer at pH 6.5 at 30 degC by liquid chromatography; format: physicochemical
Procedure, shortened: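 Triester was held in Mops buffer, pH 6.5, at 30 °C. Products were separated by LC with UV monitoring at 258 nm, using integration or an internal standard. Half-life came from a pseudo-first-order kinetic fit.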

[9] = Half life in H2O at 5 uM at 50 degC by liquid chromatography; format: physicochemical; conditions: water
[10] = Photolysis mediated drug hydrolysis assessed as half life under 366 nm irradiation by liquid chromatography; format: physicochemical
Procedure, shortened: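 The o-nitrobenzyl ester, 4 mM in Me2SO-phosphate buffer pH 7.1 (1:10 v/v), was irradiated at 366 nm with a 320 nm cut-off, at 37 °C and 6 cm from the source. Half-life was estimated from the rate of cAMP formation followed by LC.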

C6 [11] = experiment: Drug uptake in rat C6 cells assessed as morphologically differentiation at 10^-4 M after 20 mins by microscopy; format: ADME, cell-based; conditions: c6, 20 min, 100 µM
Procedure, shortened: (§2)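 Growing C6 rat glioma cells were kept in DME with 10% newborn calf serum at 37 °C under 10% CO2. Near-confluent plates (about 5-9 x 10^5 cells) were exposed to triester with theophylline on a constantly moving shaking table. The percentage of morphologically altered cells was estimated by microscopy at intervals, with an error of 5-10%.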

C6 [12] = experiment: Drug uptake in rat C6 cells assessed as morphologically differentiation at 10^-4 M after 50 mins by microscopy; format: ADME, cell-based; conditions: c6, 50 min, 100 µM; procedure, shortened: as §2
C6 [13] = experiment: Drug uptake in rat C6 cells assessed as morphologically differentiation at 10^-4 M after 90 mins by microscopy; format: ADME, cell-based; conditions: c6, 1.5 h, 100 µM; procedure, shortened: as §2
C6 [14] = experiment: Drug uptake in rat C6 cells assessed as cAMP level per of protein at 10^-4 M after 90 mins; format: ADME, cell-based; conditions: c6, 1.5 h, 100 µM
Procedure, shortened: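 C6 glioma cells were grown in DME with 10% newborn calf serum at 37 °C under 10% CO2 and treated with triester plus theophylline. After 90 min, internal cAMP was measured by Gilman's method and related to protein, using a bovine serum albumin standard.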

C6 [15] = experiment: Drug uptake in rat C6 cells assessed as morphologically differentiation at 10^-3 M after 20 mins by microscopy; format: ADME, cell-based; conditions: c6, 20 min, 1000 µM
C6 [16] = experiment: Drug uptake in rat C6 cells assessed as morphologically differentiation at 10^-3 M after 50 mins by microscopy; format: ADME, cell-based; conditions: c6, 50 min, 1000 µM
C6 [17] = experiment: Drug uptake in rat C6 cells assessed as morphologically differentiation at 10^-3 M after 90 mins by microscopy; format: ADME, cell-based; conditions: c6, 1.5 h, 1000 µM
C6 [18] = experiment: Drug uptake in rat C6 cells assessed as cAMP level per of protein at 10^-3 M after 90 mins; format: ADME, cell-based; conditions: c6, 1.5 h, 1000 µM

Activity (C6 [1]) [%]	Ratio (Bos taurus [2])	Ratio (Bos taurus [3])	Ratio (Bos taurus [4])	Ratio (Bos taurus [5])	Rf [6]	Rf [7]	half-life [8] [h]	half-life at 5 µM [9] [h]	half-life [10] [h]	Activity (C6 [11]) [%]	Activity (C6 [12]) [%]	Activity (C6 [13]) [%]	Activity (C6 [14]) [pmol/mg]	Activity (C6 [15]) [%]	Activity (C6 [16]) [%]	Activity (C6 [17]) [%]	Activity (C6 [18]) [pmol/mg]	Structure (SMILES)
0	0	0	0.06	0.14	0.4	0.3	9.5	–	–	–	–	–	–	–	–	–	–	CCO[P@@]1(=O)OC[C@H]2O[C@@H](n3cnc4c(N)ncnc43)[C@H](O)[C@@H]2O1
0	0	0	0.06	0.58	0.35	0.19	3	–	–	–	–	–	–	–	–	–	–	CCO[P@]1(=O)OC[C@H]2O[C@@H](n3cnc4c(N)ncnc43)[C@H](O)[C@@H]2O1
90	0	0	0.24	0.54	0.43	0.34	9.5	240	–	–	–	–	–	–	–	–	–	Nc1ncnc2c1ncn2[C@@H]1O[C@@H]2CO[P@](=O)(OCc3ccc([N+](=O)[O-])cc3)O[C@H]2[C@H]1O
–	0.07	0.46	0.84	0.66	–	–	–	–	–	–	–	–	–	–	–	–	–	Nc1ncnc2c1ncn2[C@@H]1O[C@@H]2COP(=O)(OCc3ccccc3)O[C@H]2[C@H]1O (stereo partly specified)
90	0	0.04	0.59	1.28	0.39	0.26	3	83	0.867	–	–	–	–	–	–	–	–	Nc1ncnc2c1ncn2[C@@H]1O[C@@H]2CO[P@@](=O)(OCc3ccccc3[N+](=O)[O-])O[C@H]2[C@H]1O
90	0	0.04	0.49	1.01	0.37	0.25	3	73	–	–	–	–	–	–	–	–	–	Nc1ncnc2c1ncn2[C@@H]1O[C@@H]2CO[P@@](=O)(OCc3ccc([N+](=O)[O-])cc3)O[C@H]2[C@H]1O
90	0	0	0.05	0.34	0.44	0.39	9.5	300	1.1	–	–	–	–	–	–	–	–	Nc1ncnc2c1ncn2[C@@H]1O[C@@H]2CO[P@](=O)(OCc3ccccc3[N+](=O)[O-])O[C@H]2[C@H]1O
–	0	0.09	0.59	0.45	–	–	–	–	–	–	–	–	–	–	–	–	–	Nc1ncnc2c1ncn2[C@@H]1O[C@@H]2COP(=O)(OCc3ccccc3)O[C@H]2[C@H]1O (single isomer, unassigned) [listing 1 of 2 here]
90	–	–	–	–	0.46	0.39	9.5	2.2	–	–	–	–	–	–	–	–	–	Nc1ncnc2c1ncn2[C@@H]1O[C@@H]2COP(=O)(OCc3ccccc3)O[C@H]2[C@H]1O (single isomer, unassigned) [listing 2 of 2 here]
90	–	–	–	–	0.45	0.26	9.5	0.1	–	10	30	80	70	20	60	90	225	Cc1ccc(CO[P@@]2(=O)OC[C@H]3O[C@@H](n4cnc5c(N)ncnc54)[C@H](O)[C@@H]3O2)cc1
90	0.03	0.49	1	1.22	0.35	0.25	3	0.5	–	–	–	–	–	–	–	–	–	Nc1ncnc2c1ncn2[C@@H]1O[C@@H]2CO[P@@](=O)(OCc3ccccc3)O[C@H]2[C@H]1O
–	–	–	–	–	–	–	–	–	–	50	80	90	250	–	–	–	–	NC[C@H](O)c1ccc(O)c(O)c1.O=C(O)C(O)C(O)C(=O)O

Structure (SMILES)	Activity (C6 [1]) [%]	Ratio (Bos taurus [2])	Ratio (Bos taurus [3])	Ratio (Bos taurus [4])	Ratio (Bos taurus [5])	Rf [6]	Rf [7]	half-life [8] [h]	half-life at 5 µM [9] [h]	half-life [10] [h]	Activity (C6 [11]) [%]	Activity (C6 [12]) [%]	Activity (C6 [13]) [%]	Activity (C6 [14]) [pmol/mg]	Activity (C6 [15]) [%]	Activity (C6 [16]) [%]	Activity (C6 [17]) [%]	Activity (C6 [18]) [pmol/mg]
CO[P@@]1(=O)OC[C@H]2O[C@@H](n3cnc4c(N)ncnc43)[C@H](O)[C@@H]2O1	0	–	–	–	–	–	–	–	–	–	–	–	–	–	–	–	–	–
COP1(=O)OC[C@H]2O[C@@H](n3cnc4c(N)ncnc43)[C@H](O)[C@@H]2O1 (stereo partly specified)	–	0	0.05	0.52	0.67	0.33	0.18	–	–	–	–	–	–	–	–	–	–	–
CO[P@]1(=O)OC[C@H]2OC(n3cnc4c(N)ncnc43)[C@H](O)[C@@H]2O1 (single isomer, unassigned)	0	–	–	–	–	–	–	–	–	–	–	–	–	–	–	–	–	–
